Laboratory results from ChEMBL document CHEMBL1135503, “Lepadins D-F: antiplasmodial and antitrypanosomal decahydroquinoline derivatives from the tropical marine tunicate Didemnum sp” (J Med Chem, 2002).
Values after ≈ are worked out from the molar mass of the structure shown. Active and inactive are the calls of the source. The rule behind the calls is not given here.

Legend:
[1] = tested on: Trypanosoma brucei rhodesiense; experiment: 50% antitrypanosomal activity against Trypanosoma rhodesiense; type: functional, organism-based
Summary of the method: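 T. brucei rhodesiense grown axenically in culture medium supplemented with horse serum. IC50 in µg/mL.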

Trypanosoma cruzi = experiment: 50% antitrypanosomal activity against Trypanosoma cruzi; type: functional, organism-based
Summary of the method: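 Tulahuen strain of T. cruzi expressing E. coli β-galactosidase, grown as intracellular amastigotes in mammalian fibroblasts with drug for 5 days. Viability read colorimetrically from β-galactosidase turnover of chlorophenol red β-D-galactopyranoside, quantified on an ELISA reader. IC50 in µg/mL.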

Plasmodium falciparum [2] = experiment: Antiplasmodial activity against Plasmodium falciparum K1; type: functional, organism-based
Summary of the method: (§1)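 P. falciparum (NF54 chloroquine-sensitive, K1 chloroquine-resistant) cultured in vitro in human A+ erythrocytes with Albumax. Readout is inhibition of parasite-specific [3H]hypoxanthine incorporation. IC50 in µg/mL taken from logarithmic dose–response curves.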

Plasmodium falciparum [3] = experiment: Antiplasmodial activity against Plasmodium falciparum NF54; type: functional, organism-based; summary of the method: as §1
L6 = experiment: Cytotoxic effect in rat skeletal muscle myoblast L6 cells; type: functional, cell-based
Summary of the method: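 Rat L6 skeletal muscle myoblast cells. IC50 in µg/mL.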

[4] = target: Tyrosine-protein kinase Lck (Homo sapiens) (UniProt P06239); experiment: Inhibition of p56 Lck tyrosine kinase at 200 ug/mL (inactive)
Chain of Tyrosine-protein kinase Lck (Homo sapiens) (P06239 2-509 limits assumed): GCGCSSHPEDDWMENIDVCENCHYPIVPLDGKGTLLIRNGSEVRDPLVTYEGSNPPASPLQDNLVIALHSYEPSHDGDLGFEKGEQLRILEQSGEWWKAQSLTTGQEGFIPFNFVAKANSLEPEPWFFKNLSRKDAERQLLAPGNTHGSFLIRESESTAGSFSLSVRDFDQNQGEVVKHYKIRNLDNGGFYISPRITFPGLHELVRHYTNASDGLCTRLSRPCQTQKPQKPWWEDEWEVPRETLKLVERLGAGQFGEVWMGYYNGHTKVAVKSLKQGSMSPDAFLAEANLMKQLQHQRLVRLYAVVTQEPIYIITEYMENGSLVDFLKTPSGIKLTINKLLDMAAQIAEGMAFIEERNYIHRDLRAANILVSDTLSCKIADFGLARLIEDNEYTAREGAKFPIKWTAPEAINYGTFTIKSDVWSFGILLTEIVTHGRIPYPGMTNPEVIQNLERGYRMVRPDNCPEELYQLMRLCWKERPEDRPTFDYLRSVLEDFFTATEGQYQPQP

[5] = tested on: Aspergillus pseudoglaucus; experiment: Zone of inhibition from the edge of a circular filter disk impregnated with test substance, against Eurotium repens (antifungal activity); NA means inactive.; type: functional, organism-based
Summary of the method: (§2)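 Agar diffusion assay. Filter disks loaded with 0.02 mg sample each. Zone of inhibition measured in mm from the disk edge against the fungi Eurotium repens or Ustilago violacea (Microbotryum violaceum).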

Microbotryum violaceum = experiment: Zone of inhibition from the edge of a circular filter disk impregnated with test substance, against Ustilago violacea (antifungal activity); NA means inactive.; type: functional, organism-based; summary of the method: as §2
[6] = Trypanosoma brucei, read-out: IC50
[7] = Trypanosoma cruzi, read-out: IC50
[8] = Plasmodium falciparum, read-out: IC50

Row | Compound | IC50 [1, 6] [µg/mL] | IC50 (Trypanosoma cruzi; [7]) [µg/mL] | IC50 (Plasmodium falciparum [2]; [8]) [µg/mL] | IC50 (Plasmodium falciparum [3]; [8]) [µg/mL] | IC50 (L6) [µg/mL] | also measured
1 | Nc1nc(N)nc(Nc2ccc([As]3SCC(CO)S3)cc2)n1 (stereo unspecified) [MELARSOPROL] | 0.0026 | 0.6 | – | – | – | –
2 | CCCC(O)CCCC[C@@H]1CCC[C@@H]2N[C@H](C)[C@@H](O)C[C@H]12 (stereo in doubt; 1) [listing 1 of 2 here] | – | 37.2 (≈ 125 µM) | 6.1 (≈ 20.5 µM) | 10 (≈ 33.6 µM) | > 30 | IC50 [1]: 5.6 µg/mL (≈ 18.8 µM)
3 | CCCC(O)CCCC[C@@H]1CCC[C@@H]2N[C@H](C)[C@@H](O)C[C@H]12 (stereo in doubt; 1) [listing 2 of 2 here] | – | – | – | – | – | NA [4]: inactive
4 | CCCC(O)CCCC[C@@H]1CCC[C@@H]2N[C@H](C)[C@@H](O)C[C@H]12 (stereo in doubt; 2) [listing 1 of 2 here] | – | – | – | – | > 30 | IC50 (Plasmodium falciparum [2]): 4 µg/mL (≈ 13.4 µM); IC50 (Plasmodium falciparum [3]): 10 µg/mL (≈ 33.6 µM); IC50 [1]: 1.97 µg/mL (≈ 6.62 µM); IC50 (Trypanosoma cruzi): 37.3 µg/mL (≈ 125 µM)
5 | CCCC(O)CCCC[C@@H]1CCC[C@@H]2N[C@H](C)[C@@H](O)C[C@H]12 (stereo in doubt; 2) [listing 2 of 2 here] | – | – | – | – | – | NA [4]: inactive; NA [5]: inactive; NA (Microbotryum violaceum): inactive
6 | CCCCC/C=C/C(=O)O[C@H]1C[C@@H]2[C@H](CCCCC(O)CCC)CCC[C@@H]2N(C(=O)c2ccc(Br)cc2)[C@@H]1C (stereo partly specified) | 36.9 (≈ 60.9 µM) | – | 0.5 (≈ 0.827 µM) | 0.4 (≈ 0.662 µM) | – | –
7 | CCCCC/C=C/C(=O)O[C@H]1C[C@@H]2[C@H](CCCCC(O)CCC)CCC[C@@H]2N[C@@H]1C (stereo partly specified) [LEPADIN E] | 0.38 (≈ 0.901 µM) | 2.2 (≈ 5.22 µM) | 0.4 (≈ 0.949 µM) | 0.9 (≈ 2.13 µM) | 16.2 (≈ 38.4 µM) | –
8 | C[C@@H]1CC[C@H]2[C@@H](C)C(=O)O[C@@H]3O[C@@]4(C)CC[C@@H]1[C@]32OO4 [ARTEMISININ] | – | – | 0.001 (≈ 0.00354 µM) | 0.003 (≈ 0.0106 µM) | – | –
9 | CCCCC/C=C/C(=O)O[C@H]1C[C@@H]2[C@H](CCCCC(O)CCC)CCC[C@@H]2N[C@H]1C (stereo partly specified) [LEPADIN F] | 0.23 (≈ 0.545 µM) | 2.6 (≈ 6.17 µM) | 0.2 (≈ 0.474 µM) | 0.3 (≈ 0.711 µM) | 18.3 (≈ 43.4 µM) | –
